Experimental findings from ChEMBL document CHEMBL1275368, “Synthesis and evaluation of pyrazolone compounds as SARS-coronavirus 3C-like protease inhibitors” (Bioorg Med Chem, 2010) are described below.

Data set [1] deals with Genome polyprotein (Coxsackievirus B3 (strain Nancy)) (UniProt P03313). The data set can be described thus: Inhibition of coxsackievirus B3 3C protease at 50 uM by fluorescence plate reader analysis.
In data set [2] the target is Replicase polyprotein 1ab (Severe acute respiratory syndrome-related coronavirus) (UniProt P0C6X7). Kind of data set: Inhibition of SARS coronavirus 3C-like protease at 50 uM by fluorescence plate reader analysis. The procedure, abridged: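 Stored recombinant SARS-CoV 3CLpro at –70 °C in Tris/NaCl/EDTA/β-ME/DTT buffer. Screened compounds at 50 μM; those inhibiting >50% went on to the follow-up run.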

Another data set deals with HEK293. Kind of data set: Cytotoxicity against HEK293 cells at 200 uM after 24 hrs by MTT assay. The format is cell-based. As to conditions: human, hek293, 24 h. In short, it runs like this:
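HEK293 cells seeded at 2×10^5/ml in MEM with 10% FBS at 37 °C and 5% CO2. At 70% confluence, cells were exposed to compound for 24 h. MTT was then added for 4 h at 37 °C. Formazan was dissolved in DMSO after medium removal, and OD at 540 nm was read as cell viability.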
(Tetrazolium assays rely on reduction of a dye to a coloured formazan, in cell work by metabolically active cells.)

Data set [3] concerns the target Replicase polyprotein 1ab (Severe acute respiratory syndrome-related coronavirus, UniProt P0C6X7). The data set can be described thus: Inhibition of SARS coronavirus 3C-like protease by fluorescence plate reader analysis.
For a further data set, the target named is Genome polyprotein (Coxsackievirus B3 (strain Nancy), UniProt P03313). Kind of data set: Inhibition of coxsackievirus B3 3C protease by fluorescence plate reader analysis.

Structures are written as SMILES. Activity calls are given as the source filed them. The rule behind the calls is not given here.

Sequence of Genome polyprotein (P03313 1541-1723 limits assumed): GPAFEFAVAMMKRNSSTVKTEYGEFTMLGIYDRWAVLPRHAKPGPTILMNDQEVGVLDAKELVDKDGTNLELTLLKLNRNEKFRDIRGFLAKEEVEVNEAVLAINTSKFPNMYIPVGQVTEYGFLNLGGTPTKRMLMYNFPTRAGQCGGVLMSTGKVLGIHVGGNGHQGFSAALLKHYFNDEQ
Sequence of Genome polyprotein (Coxsackievirus B3 (strain Nancy)) (P03313 whole entry): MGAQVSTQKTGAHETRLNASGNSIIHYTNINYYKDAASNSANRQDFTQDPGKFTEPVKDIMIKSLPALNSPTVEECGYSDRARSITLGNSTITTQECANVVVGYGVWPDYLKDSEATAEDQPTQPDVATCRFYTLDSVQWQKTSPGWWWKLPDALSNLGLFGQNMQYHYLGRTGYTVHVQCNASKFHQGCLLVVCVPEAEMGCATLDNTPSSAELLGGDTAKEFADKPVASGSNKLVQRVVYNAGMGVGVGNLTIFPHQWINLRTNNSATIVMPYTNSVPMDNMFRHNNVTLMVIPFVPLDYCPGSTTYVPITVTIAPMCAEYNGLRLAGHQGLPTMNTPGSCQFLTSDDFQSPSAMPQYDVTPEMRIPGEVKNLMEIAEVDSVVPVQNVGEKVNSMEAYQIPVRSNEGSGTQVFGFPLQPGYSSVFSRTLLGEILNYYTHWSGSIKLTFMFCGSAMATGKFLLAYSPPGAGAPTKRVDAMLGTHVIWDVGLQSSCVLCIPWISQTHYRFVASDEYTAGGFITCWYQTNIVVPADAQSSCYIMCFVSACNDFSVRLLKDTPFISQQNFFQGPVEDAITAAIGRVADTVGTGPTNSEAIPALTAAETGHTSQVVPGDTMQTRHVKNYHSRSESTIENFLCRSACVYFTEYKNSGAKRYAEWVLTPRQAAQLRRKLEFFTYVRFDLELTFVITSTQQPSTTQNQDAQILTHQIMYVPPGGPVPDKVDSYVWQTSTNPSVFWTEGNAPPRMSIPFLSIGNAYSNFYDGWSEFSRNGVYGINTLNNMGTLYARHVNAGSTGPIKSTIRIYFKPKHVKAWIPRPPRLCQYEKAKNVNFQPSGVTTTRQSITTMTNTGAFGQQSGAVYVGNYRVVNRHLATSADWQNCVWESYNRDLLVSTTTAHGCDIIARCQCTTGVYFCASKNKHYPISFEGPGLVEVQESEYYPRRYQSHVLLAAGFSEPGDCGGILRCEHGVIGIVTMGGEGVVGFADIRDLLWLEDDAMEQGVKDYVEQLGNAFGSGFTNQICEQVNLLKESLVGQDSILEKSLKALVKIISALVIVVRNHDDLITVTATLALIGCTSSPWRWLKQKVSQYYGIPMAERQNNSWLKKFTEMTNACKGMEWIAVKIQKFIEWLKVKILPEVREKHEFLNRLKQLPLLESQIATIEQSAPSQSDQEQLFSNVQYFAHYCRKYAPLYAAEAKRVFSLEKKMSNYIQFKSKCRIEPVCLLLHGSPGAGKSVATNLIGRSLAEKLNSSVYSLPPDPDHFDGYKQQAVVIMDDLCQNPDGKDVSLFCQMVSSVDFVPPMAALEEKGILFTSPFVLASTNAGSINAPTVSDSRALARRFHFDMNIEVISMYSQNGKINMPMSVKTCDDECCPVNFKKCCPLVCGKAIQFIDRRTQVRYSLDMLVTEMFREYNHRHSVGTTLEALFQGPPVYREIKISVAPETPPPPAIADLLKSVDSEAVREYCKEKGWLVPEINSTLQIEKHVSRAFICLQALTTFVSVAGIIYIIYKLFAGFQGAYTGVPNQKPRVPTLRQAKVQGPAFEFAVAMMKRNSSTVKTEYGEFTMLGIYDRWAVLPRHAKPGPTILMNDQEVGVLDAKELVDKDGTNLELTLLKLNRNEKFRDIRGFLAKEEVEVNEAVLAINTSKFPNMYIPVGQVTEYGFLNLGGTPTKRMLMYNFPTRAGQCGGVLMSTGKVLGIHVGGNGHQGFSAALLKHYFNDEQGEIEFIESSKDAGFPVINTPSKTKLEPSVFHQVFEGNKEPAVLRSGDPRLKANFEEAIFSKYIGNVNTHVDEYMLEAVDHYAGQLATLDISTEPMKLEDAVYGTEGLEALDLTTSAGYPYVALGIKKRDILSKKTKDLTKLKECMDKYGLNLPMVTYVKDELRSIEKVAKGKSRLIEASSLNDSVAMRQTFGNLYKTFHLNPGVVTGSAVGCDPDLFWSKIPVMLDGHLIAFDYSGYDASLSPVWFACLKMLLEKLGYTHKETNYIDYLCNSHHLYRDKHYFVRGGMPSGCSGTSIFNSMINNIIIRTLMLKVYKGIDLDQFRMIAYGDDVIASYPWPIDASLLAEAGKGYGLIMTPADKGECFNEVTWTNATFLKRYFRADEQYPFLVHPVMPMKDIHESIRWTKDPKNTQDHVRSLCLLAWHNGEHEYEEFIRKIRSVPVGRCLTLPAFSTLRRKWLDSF

On to `CC(C)(C)c1ccc(N2N=C(c3ccccc3)/C(=C/c3ccc(C(=O)O)cc3)C2=O)cc1`, for which the inhibition result in data set [1] and in data set [2] was “inactive” throughout. Further, the Activity entry in the data set on HEK293 is recorded as “Non-toxic”.
`O=C(O)c1ccc(/C=C2\C(=O)N(c3cccc([N+](=O)[O-])c3)N=C2c2ccccc2)cc1`: the IC50 (as a rule, the concentration at which inhibition is half-maximal) is 8.4 µM in data set [3] and 9.6 µM against Genome polyprotein. For the same compound, the Activity result with HEK293 was “Non-toxic”.
In the same order, the values of `COc1ccc(N2N=C(c3ccccc3)/C(=C/c3ccc(C(=O)O)cc3)C2=O)cc1` are 12 µM, 16.6 µM and “Non-toxic”.
`COc1ccc(/C=C2\C(=O)N(c3ccc(Cl)cc3)N=C2c2ccccc2)cc1`: the inhibition entry in data set [1] and in data set [2] was “inactive” each time. Also, the Activity result in the data set on HEK293 is recorded as “Non-toxic”.
On to `O=C(O)c1ccc(/C=C2\C(=O)N(c3ccc(OC(F)(F)F)cc3)N=C2c2ccccc2)cc1`, for which the 50% inhibitory concentration (IC50) was found to be 42 µM in data set [3] and 98.8 µM on Genome polyprotein. Also, the Activity entry in the data set on HEK293 is on record as “Non-toxic”.
Regarding `N#Cc1ccc(N2N=C(c3ccccc3)/C(=C/c3ccc(C(=O)O)cc3)C2=O)cc1`, the IC50 was determined as 5.5 µM in data set [3] and 20.8 µM at Genome polyprotein. Besides, the Activity entry with HEK293 was “Non-toxic”.
In the case of `CC(=O)Nc1ccc(/C=C2\C(=O)N(c3ccc(Cl)cc3)N=C2c2ccccc2)cc1`, the inhibition result in data set [1] and in data set [2] was “inactive” in each case. The Activity entry in the data set on HEK293 was “Non-toxic”.
As to `CC(C)c1ccc(N2N=C(c3ccccc3)/C(=C/c3ccc(C(=O)O)cc3)C2=O)cc1`, the inhibition entry in data set [1] and in data set [2] was “inactive” each time. Moreover, the Activity entry in the data set on HEK293 was “Non-toxic”.
`O=C1/C(=C\c2cccc([N+](=O)[O-])c2)C(c2ccccc2)=NN1c1ccccc1`: the inhibition entry in data set [1] and in data set [2] was “inactive” each time. Also, the Activity entry in the data set on HEK293 is listed as “Non-toxic”.
With `O=C1/C(=C\c2ccccc2)C(c2ccccc2)=NN1c1ccccc1`, the inhibition entry in data set [1] and in data set [2] was “inactive” throughout. The Activity entry in the data set on HEK293 is on record as “Non-toxic”.
With `O=C(O)c1ccc(/C=C2\C(=O)N(c3ccc(Cl)cc3)N=C2c2ccccc2)cc1`, the IC50 in data set [3] turned out to be 13.9 µM; against Genome polyprotein it was 25 µM. Further, the Activity entry in the data set on HEK293 is recorded as “Non-toxic”.
The corresponding values for `O=C(O)c1ccc(/C=C2\C(=O)N(c3ccc(F)cc3)N=C2c2ccccc2)cc1` are 6.8 µM, 22.4 µM and “Non-toxic”.
As to `CC(=O)Nc1ccc(/C=C2\C(=O)N(c3ccccc3)N=C2c2ccccc2)cc1`, the inhibition result in data set [1] and in data set [2] was “inactive” in each case. Also, in the data set with HEK293, the Activity result is “Non-toxic”.
`CN(C)c1ccc(/C=C2\C(=O)N(c3ccccc3)N=C2c2ccccc2)cc1`: the inhibition result in data set [1] and in data set [2] was “inactive” each time. The Activity result in the data set with HEK293 is “Non-toxic”.
Regarding `O=C1/C(=C\c2ccc(O)cc2)C(c2ccccc2)=NN1c1ccc(Cl)cc1`, the inhibition entry in data set [1] and in data set [2] was “inactive” each time. The Activity result in the data set on HEK293 was “Non-toxic”.
`O=C1/C(=C\c2ccc(Cl)cc2)C(c2ccccc2)=NN1c1ccc(Cl)cc1`: the inhibition entry in data set [1] and in data set [2] was “inactive” in each case. Besides, the Activity entry in the data set with HEK293 was “Non-toxic”.
`COc1cccc(/C=C2\C(=O)N(c3ccccc3)N=C2c2ccccc2)c1`: the inhibition result in data set [1] and in data set [2] was “inactive” each time. Moreover, the Activity result with HEK293 is recorded as “Non-toxic”.
With `O=C(O)c1ccc(/C=C2\C(=O)N(c3cccc(Cl)c3)N=C2c2ccccc2)cc1`, the concentration for half-maximal inhibition (IC50) in data set [3] was 10.8 µM; on Genome polyprotein it was 17.3 µM. Also, in the data set with HEK293, the Activity result is given as “Non-toxic”.
In the same order, the values of `O=C(O)c1ccc(/C=C2\C(=O)N(c3ccccc3)N=C2c2ccccc2)cc1` are 18 µM, 51.1 µM and “Non-toxic”.
The corresponding values for `O=C(O)c1ccc(/C=C2\C(=O)N(c3ccc(Cl)c(Cl)c3)N=C2c2ccccc2)cc1` are 24.3 µM, 126 µM and “Non-toxic”.
As for `O=C1/C(=C\c2ccccc2)C(c2ccccc2)=NN1c1ccc(Cl)cc1`, the inhibition result in data set [1] and in data set [2] was “inactive” in each case. For the same compound, the Activity result with HEK293 is “Non-toxic”.
